Test results taken from publication PMC2833353 (Cancer research, 2009).
Where a SMILES comes first, the peptide text is derived from it. Bridges are numbered along the chain shown (N, C = ends). The star is where a group is joined. DOTA = O=C(O)CN1CCN(CC(=O)O)CCN(CC(=O)*)CCN(CC(=O)O)CC1

Columns and labels:
U87MG cells = details: read-out: IC50, competition binding of 125I-echistatin on U87MG cells; cited from earlier work
[1] = In vivo biodistribution study in U87MG tumor-bearing mice; details: female, athymic nude (nu/nu), mouse, iv, total radioactivity; for tissue uptake at 24 h: kidneys; for tissue to tissue ratio at 4 h: tumor / blood
How it was run: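 Female athymic nu/nu mice with subcutaneous shoulder U87MG xenografts (2 × 10^7 cells; tumors ~8–10 mm) were anesthetized and given ~100 μCi of 64Cu-DOTA-labeled knottin peptide by tail vein, then sacrificed at 0.5, 1, 4 or 24 h. Tumor, blood, kidneys and other organs were weighed and gamma-counted against a tracer aliquot, giving %ID/g and tumor-to-organ ratios. Mean ± SD, ≥3 mice.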

[2] = target: integrin αvβ3 (Homo sapiens) (UniProt P06756); details: cited from earlier work
Chain of integrin αvβ3 (Homo sapiens) (P06756 31-1048, chain 1 of 2): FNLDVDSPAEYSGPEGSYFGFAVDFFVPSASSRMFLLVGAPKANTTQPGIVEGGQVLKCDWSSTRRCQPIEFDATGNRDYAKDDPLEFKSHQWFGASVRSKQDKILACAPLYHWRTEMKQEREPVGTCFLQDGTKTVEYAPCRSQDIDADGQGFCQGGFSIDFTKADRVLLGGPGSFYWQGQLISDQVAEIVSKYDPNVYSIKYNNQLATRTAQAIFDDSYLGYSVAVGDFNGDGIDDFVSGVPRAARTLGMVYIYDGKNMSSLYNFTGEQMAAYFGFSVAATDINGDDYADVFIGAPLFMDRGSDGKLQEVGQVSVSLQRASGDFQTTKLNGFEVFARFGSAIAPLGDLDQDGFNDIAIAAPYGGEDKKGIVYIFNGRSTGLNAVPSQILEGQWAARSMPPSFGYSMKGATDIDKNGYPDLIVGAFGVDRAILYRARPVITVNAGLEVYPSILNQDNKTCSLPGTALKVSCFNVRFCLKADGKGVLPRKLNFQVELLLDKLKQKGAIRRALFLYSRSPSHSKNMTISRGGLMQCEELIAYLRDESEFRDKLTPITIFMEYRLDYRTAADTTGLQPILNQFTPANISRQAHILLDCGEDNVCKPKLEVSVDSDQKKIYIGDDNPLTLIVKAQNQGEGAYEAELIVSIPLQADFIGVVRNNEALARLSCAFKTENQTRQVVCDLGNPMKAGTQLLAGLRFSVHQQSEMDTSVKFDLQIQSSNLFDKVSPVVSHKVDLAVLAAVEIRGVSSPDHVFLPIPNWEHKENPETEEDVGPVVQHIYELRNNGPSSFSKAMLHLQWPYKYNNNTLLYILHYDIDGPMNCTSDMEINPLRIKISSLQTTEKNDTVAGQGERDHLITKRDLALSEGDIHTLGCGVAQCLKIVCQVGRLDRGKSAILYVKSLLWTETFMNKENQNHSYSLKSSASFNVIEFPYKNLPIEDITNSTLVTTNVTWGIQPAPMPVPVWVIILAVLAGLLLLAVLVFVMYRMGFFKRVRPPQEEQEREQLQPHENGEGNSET
Chain of integrin αvβ3 (Homo sapiens) (P05106 27-788, chain 2 of 2, further chain): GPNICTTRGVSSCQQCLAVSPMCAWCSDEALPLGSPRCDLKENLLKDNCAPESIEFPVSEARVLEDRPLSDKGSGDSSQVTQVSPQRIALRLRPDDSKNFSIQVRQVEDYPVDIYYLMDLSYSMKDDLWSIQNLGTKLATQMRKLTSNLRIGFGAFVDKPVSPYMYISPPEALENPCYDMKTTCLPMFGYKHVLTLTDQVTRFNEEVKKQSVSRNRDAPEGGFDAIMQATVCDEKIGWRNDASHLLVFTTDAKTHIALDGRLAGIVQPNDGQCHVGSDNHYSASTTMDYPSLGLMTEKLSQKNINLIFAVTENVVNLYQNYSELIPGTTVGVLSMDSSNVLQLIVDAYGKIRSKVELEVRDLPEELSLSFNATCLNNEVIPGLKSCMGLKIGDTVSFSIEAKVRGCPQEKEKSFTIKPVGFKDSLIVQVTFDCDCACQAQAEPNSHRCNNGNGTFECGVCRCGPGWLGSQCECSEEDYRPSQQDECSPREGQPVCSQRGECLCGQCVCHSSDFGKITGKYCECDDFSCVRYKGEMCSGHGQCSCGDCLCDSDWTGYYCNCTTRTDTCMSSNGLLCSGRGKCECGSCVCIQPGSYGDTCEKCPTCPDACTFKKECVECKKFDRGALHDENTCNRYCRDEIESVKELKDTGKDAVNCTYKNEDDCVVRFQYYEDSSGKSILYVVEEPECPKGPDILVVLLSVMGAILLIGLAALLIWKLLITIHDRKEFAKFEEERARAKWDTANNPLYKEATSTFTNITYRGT

Chain of Echistatin (P17347 131-179): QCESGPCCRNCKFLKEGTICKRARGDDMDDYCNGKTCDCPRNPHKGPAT

Row | Molecule | IC50 (U87MG cells) | tissue uptake at 24 h [1] | tissue to tissue ratio at 4 h [1] | Kd [2]
2 | CC(C)C[C@@H]1NC(=O)[C@@H]2CSSC[C@@H](C(=O)NCC(N)=O)NC(=O)[C@H](Cc3ccccc3)NC(=O)CNC(=O)[C@H](CC(N)=O)NC(=O)[C@@H]3CCCN3C(=O)CNC(=O)[C@@H]3CSSC[C@H](NC(=O)[C@H](CO)NC(=O)[C@H]([C@@H](C)O)NC(=O)[C@@H]4CCCN4C(=O)[C@H](C)NC(=O)[C@H](Cc4c[nH]c5ccccc45)NC(=O)[C@H](CC(=O)O)NC(=O)CNC(=O)[C@H](CCCNC(=N)N)NC(=O)CNC(=O)[C@H](CCC(N)=O)NC(=O)[C@@H]4CCCN4C(=O)[C@@H](NC(=O)CNC(=O)CN4CCN(CC(=O)O)CCN(CC(=O)O)CCN(CC(=O)O)CC4)CSSC[C@H](NC(=O)CNC(=O)[C@H](C)NC1=O)C(=O)N[C@@H](C(C)C)C(=O)N3)C(=O)N[C@@H](CO)C(=O)N[C@@H](CCC(N)=O)C(=O)N[C@@H](CC(=O)O)C(=O)N[C@@H](CO)C(=O)N[C@@H](CC(=O)O)C(=O)N2 [^64Cu-DOTA-2.5D, metal not drawn] ({DOTA}-GCPQGRGDWAPTSCSQDSDCLAGCVCGPNGFCG-NH2; disulfide 2-24, 14-26, 20-32; C-terminus assumed) |  | 1.25 ± 0.11 %ID/g | 24.9 ± 2.62 | 
3 | Echistatin (from UniProt P17347) |  |  |  | 0.00036 µM
4 | CC(C)C[C@@H]1NC(=O)[C@@H]2CSSC[C@@H](C(=O)NCC(N)=O)NC(=O)[C@H](Cc3ccccc3)NC(=O)CNC(=O)[C@H](CC(N)=O)NC(=O)[C@@H]3CCCN3C(=O)CNC(=O)[C@@H]3CSSC[C@H](NC(=O)[C@H]([C@@H](C)O)NC(=O)[C@H](CC(C)C)NC(=O)[C@@H]4CCCN4C(=O)[C@@H]4CCCN4C(=O)[C@H](CC(N)=O)NC(=O)[C@H](CC(=O)O)NC(=O)CNC(=O)[C@H](CCCNC(=N)N)NC(=O)[C@@H]4CCCN4C(=O)[C@H](CCCNC(=N)N)NC(=O)[C@@H]4CCCN4C(=O)[C@@H](NC(=O)CNC(=O)CN4CCN(CC(=O)O)CCN(CC(=O)O)CCN(CC(=O)O)CC4)CSSC[C@H](NC(=O)CNC(=O)[C@H](C)NC1=O)C(=O)N[C@@H](C(C)C)C(=O)N3)C(=O)N[C@@H](CO)C(=O)N[C@@H](CCC(N)=O)C(=O)N[C@@H](CC(=O)O)C(=O)N[C@@H](CO)C(=O)N[C@@H](CC(=O)O)C(=O)N2 [^64Cu-DOTA-2.5F, metal not drawn] ({DOTA}-GCPRPRGDNPPLTCSQDSDCLAGCVCGPNGFCG-NH2; disulfide 2-24, 14-26, 20-32) |  | 1.09 ± 0.15 %ID/g | 42.3 ± 8.65 | 
